Assay results from ChEMBL document CHEMBL4041496, “Natural-Based Indirubins Display Potent Cytotoxicity toward Wild-Type and T315I-Resistant Leukemia Cell Lines” (J Nat Prod, 2016).

Experiments:
KCL-22 [1] = test: Cytotoxicity against human KCL22 cells assessed as reduction in cell viability after 48 hrs by MTS assay; assay type: functional, cell-based
KCL-22 [2] = test: Cytotoxicity against human KCL22 cells harboring ABL1 T315I mutant assessed as cell viability at 1 uM after 48 hrs by MTS assay relative to control; assay type: functional; conditions: for viability at 1 µM: Homo sapiens, KCL-22, 48 h, read-out: Activity
Outline: (§1)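 Single-concentration screen: KCL-22 cells, or KCL-22 cells expressing T315I mutant Bcr-Abl, grown in RPMI-1640 with 10% FBS. Cells were seeded at 10 000/well, held overnight at 37 °C in 5% CO2, then exposed to 1 μM compound for 48 h, with DMSO as vehicle control. Viability was read by MTS tetrazolium-to-formazan conversion, absorbance 490 nm, in triplicate.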

KCL-22 [3] = test: Cytotoxicity against human KCL22 cells assessed as cell viability at 1 uM after 48 hrs by MTS assay relative to control; assay type: functional; conditions: for viability at 1 µM: Homo sapiens, KCL-22, 48 h, read-out: Activity; outline: as §1
Aurora kinase A = target: T1, Aurora kinase A (Homo sapiens, UniProt O14965); test: Inhibition of recombinant Aurora A (unknown origin) after 120 mins in presence of [33P]ATP
T1 sequence (O14965 whole entry): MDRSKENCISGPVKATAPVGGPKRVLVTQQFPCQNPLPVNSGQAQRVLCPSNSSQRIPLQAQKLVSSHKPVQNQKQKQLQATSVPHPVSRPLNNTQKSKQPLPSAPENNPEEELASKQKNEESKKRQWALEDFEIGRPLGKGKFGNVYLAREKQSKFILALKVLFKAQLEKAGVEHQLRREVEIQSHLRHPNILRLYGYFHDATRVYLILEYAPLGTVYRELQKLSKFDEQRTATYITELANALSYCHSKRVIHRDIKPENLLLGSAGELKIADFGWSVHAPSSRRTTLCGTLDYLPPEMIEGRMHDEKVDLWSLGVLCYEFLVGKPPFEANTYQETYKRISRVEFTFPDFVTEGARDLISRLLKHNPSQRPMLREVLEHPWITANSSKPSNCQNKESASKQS

[4] = target: Tyrosine-protein kinase ABL1 (Homo sapiens, UniProt P00519, T315I); test: Inhibition of recombinant ABL1 T315I mutant (unknown origin) after 120 mins in presence of [33P]ATP
[5] = target: Tyrosine-protein kinase JAK2 (Homo sapiens, UniProt O60674); test: Inhibition of recombinant JAK2 (unknown origin) after 120 mins in presence of [33P]ATP
[6] = target: Tyrosine-protein kinase ABL1 (Homo sapiens, UniProt P00519); test: Inhibition of recombinant ABL1 (unknown origin) after 120 mins in presence of [33P]ATP
KCL-22 [7] = test: Cytotoxicity against human KCL22 cells harboring ABL1 T315I mutant assessed as reduction in cell viability after 48 hrs by MTS assay; assay type: functional, cell-based; conditions: KCL-22, 48 h
[8] = target: Proto-oncogene tyrosine-protein kinase Src (Homo sapiens, UniProt P12931); test: Inhibition of recombinant c-Src (unknown origin) after 120 mins in presence of [33P]ATP
Proto-oncogene tyrosine-protein kinase Src, sequence (P12931 2-536 limits assumed): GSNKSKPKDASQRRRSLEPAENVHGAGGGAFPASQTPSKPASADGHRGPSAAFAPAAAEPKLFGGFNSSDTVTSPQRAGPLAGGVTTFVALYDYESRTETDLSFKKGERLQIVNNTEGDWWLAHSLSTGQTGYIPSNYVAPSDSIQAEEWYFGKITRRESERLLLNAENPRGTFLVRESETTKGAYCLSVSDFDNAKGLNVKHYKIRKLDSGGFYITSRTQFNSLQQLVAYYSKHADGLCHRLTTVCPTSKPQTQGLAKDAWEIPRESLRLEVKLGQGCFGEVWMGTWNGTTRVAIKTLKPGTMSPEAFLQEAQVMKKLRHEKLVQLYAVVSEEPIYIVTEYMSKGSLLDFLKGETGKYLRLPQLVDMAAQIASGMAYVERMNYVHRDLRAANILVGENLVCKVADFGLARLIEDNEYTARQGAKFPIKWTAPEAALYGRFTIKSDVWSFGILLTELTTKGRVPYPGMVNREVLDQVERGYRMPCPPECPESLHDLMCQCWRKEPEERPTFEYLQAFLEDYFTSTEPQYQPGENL

Tyrosine-protein kinase JAK2, sequence (O60674 whole entry): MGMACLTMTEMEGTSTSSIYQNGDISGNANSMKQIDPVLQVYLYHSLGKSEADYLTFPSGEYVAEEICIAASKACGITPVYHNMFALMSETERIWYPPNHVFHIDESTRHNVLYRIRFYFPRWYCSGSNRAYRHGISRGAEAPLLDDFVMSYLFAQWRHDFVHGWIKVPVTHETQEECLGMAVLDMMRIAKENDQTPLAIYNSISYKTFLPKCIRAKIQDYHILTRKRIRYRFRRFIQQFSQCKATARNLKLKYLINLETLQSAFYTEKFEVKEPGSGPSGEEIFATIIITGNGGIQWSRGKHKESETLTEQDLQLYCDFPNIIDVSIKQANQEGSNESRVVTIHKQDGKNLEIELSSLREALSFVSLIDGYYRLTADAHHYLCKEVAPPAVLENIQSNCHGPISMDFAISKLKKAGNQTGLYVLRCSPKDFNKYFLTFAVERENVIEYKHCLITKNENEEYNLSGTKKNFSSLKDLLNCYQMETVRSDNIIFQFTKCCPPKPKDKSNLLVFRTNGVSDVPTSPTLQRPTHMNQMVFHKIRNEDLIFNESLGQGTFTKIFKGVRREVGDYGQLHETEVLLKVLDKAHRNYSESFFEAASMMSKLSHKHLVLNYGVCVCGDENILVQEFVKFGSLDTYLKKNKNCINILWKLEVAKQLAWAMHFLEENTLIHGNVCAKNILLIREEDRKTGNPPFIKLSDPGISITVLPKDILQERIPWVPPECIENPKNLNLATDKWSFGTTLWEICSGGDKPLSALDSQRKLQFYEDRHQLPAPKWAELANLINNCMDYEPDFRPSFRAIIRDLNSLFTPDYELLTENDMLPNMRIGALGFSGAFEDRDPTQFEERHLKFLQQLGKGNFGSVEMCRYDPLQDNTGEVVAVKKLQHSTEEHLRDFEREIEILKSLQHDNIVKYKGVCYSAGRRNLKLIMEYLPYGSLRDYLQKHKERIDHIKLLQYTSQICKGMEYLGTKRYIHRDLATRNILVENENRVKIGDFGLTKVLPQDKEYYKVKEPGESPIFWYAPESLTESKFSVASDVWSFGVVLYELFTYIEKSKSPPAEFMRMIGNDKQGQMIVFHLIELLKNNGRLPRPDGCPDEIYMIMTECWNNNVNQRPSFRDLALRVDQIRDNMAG

| Structure (SMILES) | IC50 (KCL-22 [1]; Homo sapiens, KCL-22, 48 h) [nM] | viability at 1 µM (KCL-22 [2]) [%] | viability at 1 µM (KCL-22 [3]) [%] | IC50 (KCL-22 [1]; kcl-22) [nM] | Activity (KCL-22 [2]) [%] | Activity (KCL-22 [3]) [%] | IC50 (Aurora kinase A) [nM] | IC50 [4] [nM] | IC50 [5] [nM] | IC50 [6] [nM] | IC50 (KCL-22 [7]) [nM] | IC50 [8] [nM] |
| --- | --- | --- | --- | --- | --- | --- | --- | --- | --- | --- | --- | --- |
| O=C1Nc2cc(Br)ccc2/C1=C1/Nc2ccccc2/C1=N\OCC(O)CO (stereo not drawn) | 750 | > 50 | < 50 |  |  |  |  |  |  |  |  |  |
| CN1CCN(CCO/N=C2/C(=C3/C(=O)Nc4cc(Br)ccc43)Nc3ccccc32)CC1 |  | > 50 | < 50 | 500 |  |  |  |  |  |  |  |  |
| O=C1Nc2cc(Br)ccc2/C1=C1/Nc2ccccc2/C1=N\OCCN1CCN(CCO)CC1 | 830 |  |  |  | >50 | <50 |  |  |  |  |  |  |
| O=C1Nc2cc(Br)ccc2/C1=C1/Nc2ccccc2/C1=N\OCCN1CCNCC1 |  | < 50 | < 50 | 330 |  |  | 7.1 | 9.4 | 224 | 0.87 | 430 | < 0.5 |
